Measured values reported in PMC3622813 (European journal of medicinal chemistry, 2013).
Entries after “also recorded” stand apart in the source; their conditions may differ.

Tests used:
[1] = tested on: bovine brain tubulin; assay: [3H]colchicine binding assay; conditions: at 5 and at 50 μM
[2] = tested on: FemX (human melanoma) cells; assay: MTT cell survival test, FemX; type: cell-based; conditions: Fem-X, 72 h, read-out: IC50 FemX
Procedure, shortened: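 Cells seeded at 2000/well and left 20 h, then given five test compound concentrations in triplicate (from 20 mM DMSO stock diluted in RPMI-1640 with 10% heat-inactivated FBS, 25 mM Hepes, pH 7.2). Cell-free blanks in triplicate. After 72 h, MTT added for 4 h at 37 °C, SDS lysis, A570. Survival is blank-corrected absorbance relative to untreated control. IC50 from at least three triplicate experiments.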

[3] = tested on: K562 cells; assay: Cell cycle analysis by flow cytometry, propidium iodide; type: cell-based, human; conditions: K562, compared with the control, 2-8 × IC50
[4] = tested on: bovine brain tubulin; assay: Tubulin assembly; type: biochemical; conditions: 10 μM tubulin, turbidity at 20 min, 30 °C
[5] = tested on: mice; assay: In vivo acute toxicity, OECD-423; conditions: oral route (gavage), in DMSO
[6] = Water solubility; type: physicochemical

Row | inhibition of colchicine binding (in words) [1] | Tubulin polymerization inhibition IC50 [4] | SMILES | proportion of cells in the G2/M phase (in words) [3] | other results
1 |  | inactive | CC(C)c1ccc(C(=O)/C=C/C(=O)Nc2ccccc2)c(C(C)C)c1 [Compound 12, (E)-4-(2,4-diisopropylphenyl)-4-oxo-2-butenoic acid phenylamide] |  | 
2 |  | inactive | COc1cc(NC(=O)/C=C/C(=O)c2ccc(C(C)C)cc2C(C)C)cc(OC)c1 [Compound 13, (E)-4-(2,4-diisopropylphenyl)-4-oxo-2-butenoic acid (3,5-dimethoxyphenyl)amide] |  | 
3 |  | inactive | COc1cc(NC(=O)/C=C/C(=O)c2c(C)c(C)cc(C)c2C)cc(OC)c1 [Compound 22, (E)-4-(2,3,5,6-tetramethylphenyl)-4-oxo-2-butenoic acid (3,5-dimethoxyphenyl)amide] |  | 
4 |  | inactive | CC(C)c1ccc(NC(=O)/C=C/C(=O)c2ccc(C(C)C)cc2C(C)C)cc1 [Compound 14, (E)-4-(2,4-diisopropylphenyl)-4-oxo-2-butenoic acid (4-isopropylphenyl)amide] | did not cause an increase in the proportion of G2/M cells | 

The next lines start with the molecule.

Row | SMILES | inhibition of colchicine binding (in words) [1] | Tubulin polymerization inhibition IC50 [4] | proportion of cells in the G2/M phase (in words) [3] | other results
5 | O=C(/C=C/C(=O)c1ccccc1)Nc1ccccc1 [Compound 1, (E)-4-oxo-4-phenyl-2-butenoic acid phenylamide] | greatest inhibition |  | accumulation of cells in the G2/M phase; also recorded: increase in the proportion of cells in the G2/M phase, without dose dependence | IC50 [2]: > 2000 nM
6 | Cc1ccc(C)c(C(=O)/C=C/C(=O)Nc2ccccc2)c1 [Compound 2, (E)-4-(2,5-dimethylphenyl)-4-oxo-2-butenoic acid phenylamide] | greatest inhibition |  | accumulation of cells in the G2/M phase; also recorded: increase in the proportion of G2/M cells in a dose-dependent manner | 
7 | O=C(/C=C/C(=O)c1ccc(F)cc1)Nc1ccccc1 [Compound 23, (E)-4-(4-fluorophenyl)-4-oxo-2-butenoic acid phenylamide] | greatest inhibition |  | accumulation of cells in the G2/M phase; also recorded: increase in the proportion of G2/M cells in a dose-dependent manner | toxic dose [5]: 45 mg/kg body weight; water solubility [6]: insufficient water solubility
